For assay [1], the target named is Dual specificity mitogen-activated protein kinase kinase 1 (Homo sapiens, UniProt Q02750). Description: Inhibition of MEK1 phosphorylation by activated human recombinant Raf.
The test system of another assay is Caco-2. Description: Inhibition of human adenocarcinoma cell line Caco-2 proliferation. The assay is classed as functional, cell-based. The method in brief:
(§1)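 Cells grown in RPMI 1640 with 10% fetal bovine serum, L-glutamine and penicillin/streptomycin. Compounds from 100% DMSO stocks were diluted in complete medium and applied at varying concentrations. Growth inhibition was read by sulforhodamine B staining, reported as IC50.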

The next assay deals with LoVo. Description: Inhibition of human adenocarcinoma cell line LoVo proliferation. The class given is functional, cell-based. The method in brief:
as §1

For assay [2], the target named is Serine/threonine-protein kinase RAF and Dual specificity mitogen-activated protein kinase kinase 1 (Raf/MEK) (Homo sapiens, UniProt P04049+Q02750). Nature of the assay: Inhibition of kinase activity of Raf/MEK/ERK kinase cascade in ELISA. The class given is protein assay. (In general: ELISA stands for enzyme-linked immunosorbent assay.)

Dual specificity mitogen-activated protein kinase kinase 1, sequence (Q02750 whole entry): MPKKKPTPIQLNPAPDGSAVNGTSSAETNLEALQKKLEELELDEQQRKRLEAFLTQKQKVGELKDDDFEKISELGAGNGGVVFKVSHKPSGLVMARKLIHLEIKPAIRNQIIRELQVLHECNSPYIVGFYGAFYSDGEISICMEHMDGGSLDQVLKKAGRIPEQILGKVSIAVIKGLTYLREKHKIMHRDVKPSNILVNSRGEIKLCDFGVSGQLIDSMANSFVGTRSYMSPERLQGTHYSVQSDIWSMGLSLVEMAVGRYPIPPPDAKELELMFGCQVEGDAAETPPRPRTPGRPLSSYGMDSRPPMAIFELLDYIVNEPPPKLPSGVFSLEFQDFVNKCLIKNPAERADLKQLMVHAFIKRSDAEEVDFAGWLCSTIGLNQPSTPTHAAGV

As usually defined, the IC50 is the concentration at which inhibition is half-maximal. Consider `NC1=N/C(=C2/CCNC(=O)c3[nH]ccc32)C(=O)N1` [DEBROMOHYMENIALDISINE], for which the IC50 in assay [1] is above 2.5 µM; with Caco-2 it was above 10 µM; with LoVo, above 10 µM; in assay [2], 0.881 µM.
Regarding `O=C1CCNC(=O)c2[nH]ccc21` [ALDISIN], the IC50 in assay [1] is above 2.5 µM; in the assay on Caco-2, above 10 µM; in the assay on LoVo, above 10 µM; in assay [2], above 2.5 µM.
Regarding `NC1=N/C(=C2\CCNC(=O)c3[nH]c(Br)cc32)C(=O)N1`, the IC50 with Caco-2 was above 3.87 µM; in the assay on LoVo, 0.586 µM.
Regarding `Nc1nc(C2CCNC(=O)c3[nH]c(Br)c(Br)c32)c[nH]1` (stereo not drawn), the IC50 in assay [1] was above 2.5 µM; in the assay on Caco-2, above 10 µM; with LoVo, above 10 µM; in assay [2], 1.288 µM.
For the compound `NC(=O)c1cc(Br)c(Br)[nH]1`, the IC50 is above 2.5 µM in assay [1], above 10 µM in the assay on Caco-2, above 10 µM in the assay with LoVo and above 2.5 µM in assay [2].
Turning to `Nc1ncc(/C=C/CNC(=O)c2cc(Br)c(Br)[nH]2)[nH]1` [OROIDIN], the IC50 in assay [1] is above 2.5 µM; with Caco-2 it was above 10 µM; in the assay on LoVo it was above 10 µM; in assay [2] it was above 2.5 µM.
Consider `NC1=NC(=O)/C(=C2\CCNC(=O)c3[nH]c(Br)cc32)N1` [HYMENIALDISINE], for which the IC50 with Caco-2 was above 7.8 µM; with LoVo it was 0.71 µM.
On the same counts, the results for `O=C1CCNC(=O)c2[nH]c(Br)cc21` are above 10 µM and above 10 µM.
On the same counts, the results for `CSCC[C@H](NC(=O)c1ccc(NC[C@@H](N)CS)cc1-c1ccccc1)C(=O)O` are above 10 µM and 0.05 µM.
